{"source": "paper PMC8821119", "about": "(Clinical breast cancer, 2021)", "key": {"[1]": {"tested_on": "early stage ERα+ breast cancer patients", "conditions": "short-term MK0752 added to letrozole or tamoxifen, neo-adjuvant; cited from earlier work"}, "[2]": {"tested_on": "PKCα-overexpressing, Notch4-positive ER+ cells", "conditions": "reverses endocrine resistance; cited from earlier work"}, "[3]": {"tested_on": "HER2-enriched breast cancer", "conditions": "cited from earlier work"}, "[4]": {"test": "clinical", "conditions": "human, in vivo"}, "[5]": {"tested_on": "ER+ metastatic breast cancer", "test": "Phase Ib trial: clinical response", "format": "in vivo, human", "conditions": "RO4929097 with exemestane"}, "[6]": {"tested_on": "Notch1 cleavage", "conditions": "cited from earlier work"}, "[7]": {"tested_on": "patients with ER+ metastatic breast cancer", "set-up": "species or system human", "conditions": "in vivo"}, "[8]": {"tested_on": "T47D:PKCα cells", "test": "Secondary mammosphere formation assay", "format": "cell-based", "conditions": "7 days", "how_it_was_run": "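T47D cells electroporated with a PKCα plasmid; G418-resistant clone F2 was chosen for PKCα overexpression on Western blot and STR-authenticated as T47D. Secondary mammosphere cultures were treated with test compound (30 nM), alone or with a γ-secretase inhibitor (5 μM), at pilot-chosen concentrations. Mammospheres counted after 7 days; 3 independent experiments, mean ± standard deviation.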"}, "[9]": {"tested_on": "plasma protein", "conditions": "cited from earlier work"}}, "note": "Where “and” joins values, the source holds several entries; their conditions need not be identical. Identical values can stand only once."}
{"smiles": "O=C(O)CC[C@H]1CC[C@@](c2cc(F)ccc2F)(S(=O)(=O)c2ccc(Cl)cc2)CC1", "note": "[MK0752]", "values": [{"measurement": "Ki67 expression in tumors", "setting": "[1]", "result": "significantly affected Ki67 expression"}, {"measurement": "Toxicity", "setting": "[1]", "result": "no significant toxicity"}]}
{"smiles": "O=S1(=O)N[C@@]2(CN1CC(F)(F)F)[C@@H]1CC[C@H]2Cc2ccc(/C=C/CN3CCC(C(F)(F)F)CC3)cc2C1", "note": "[MRK003]", "values": [{"measurement": "Tumor response and toxicity", "setting": "[2]", "result": "causes tumor regression without significant toxicity"}, {"measurement": "Effect on tumor volume", "setting": "[3]; MRK003 alone", "result": "virtually no effect on tumor volume"}, {"measurement": "Tumor recurrence", "setting": "[3]; MRK003 in combination with trastuzumab", "result": "abrogated tumor recurrence"}]}
{"smiles": "CC(C)(C(=O)NCC(F)(F)C(F)(F)F)C(=O)N[C@@H]1C(=O)Nc2ccccc2-c2ccccc21", "note": "[RO4929097]", "values": [{"measurement": "Drug levels six days after dosing", "setting": "[4]", "result": "nearly unquantifiable levels"}, {"measurement": "AUC(0-t)", "setting": "[4]; po, 20 mg", "result": 4550, "unit": "ng·h/mL"}, {"measurement": "Clearance mean (±st dev)", "setting": "[4]; po, 20 mg", "result": "2.3 (±1.5) L/hr"}, {"measurement": "Cmax", "setting": "[4]; po, 20 mg", "result": 266, "unit": "ng/mL"}, {"measurement": "Tmax", "setting": "[4]; po, 20 mg", "result": 3, "unit": "h"}, {"measurement": "half-life", "setting": "[4]; po, 20 mg", "result": 26, "unit": "h"}, {"measurement": "AUC(0-t)", "setting": "[4]; po, 30 mg", "result": 7710, "unit": "ng·h/mL"}, {"measurement": "Clearance mean (±st dev)", "setting": "[4]; po, 30 mg", "result": "2.1 (±0.3) L/hr"}, {"measurement": "Cmax", "setting": "[4]; po, 30 mg", "result": 1050, "unit": "ng/mL"}, {"measurement": "Tmax", "setting": "[4]; po, 30 mg", "result": 0.5, "unit": "h"}, {"measurement": "half-life", "setting": "[4]; po, 30 mg", "result": 20.7, "unit": "h"}, {"measurement": "AUC(0-t)", "setting": "[4]; po, 45 mg", "result": 10400, "unit": "ng·h/mL"}, {"measurement": "Clearance mean (±st dev)", "setting": "[4]; po, 45 mg", "result": "2.8 (±2.2) L/hr"}, {"measurement": "Cmax", "setting": "[4]; po, 45 mg", "result": 1110, "unit": "ng/mL"}, {"measurement": "Tmax mean (range)", "setting": "[4]; po, 45 mg", "result": "1.5 (1–2) hr"}, {"measurement": "half-life", "setting": "[4]; po, 45 mg", "result": 23.1, "unit": "h"}, {"measurement": "AUC(0-t)", "setting": "[4]; po, 90 mg", "result": 21100, "unit": "ng·h/mL"}, {"measurement": "Clearance mean (±st dev)", "setting": "[4]; po, 90 mg", "result": 2.8, "unit": "L/h"}, {"measurement": "Cmax", "setting": "[4]; po, 90 mg", "result": 2080, "unit": "ng/mL"}, {"measurement": "Tmax", "setting": "[4]; po, 90 mg", "result": 4.3, "unit": "h"}, {"measurement": "half-life", "setting": "[4]; po, 90 mg", "result": 13.6, "unit": "h"}, {"measurement": "AUC(0-t)", "setting": "[4]; po, 140 mg", "result": 19700, "unit": "ng·h/mL"}, {"measurement": "Clearance mean (±st dev)", "setting": "[4]; po, 140 mg", "result": "2.6 (±0.2) L/hr"}, {"measurement": "Cmax", "setting": "[4]; po, 140 mg", "result": 1330, "unit": "ng/mL"}, {"measurement": "half-life", "setting": "[4]; po, 140 mg", "result": 33.4, "unit": "h"}, {"measurement": "Complete responses (CR)", "setting": "[5]", "result": "No complete responses"}, {"measurement": "Patients with stable disease for ≥ 6 months", "setting": "[5]", "result": "Twenty"}, {"measurement": "Total clinical benefit rate (CR+PR+SD ≥ 6 months)", "setting": "[5]", "result": 20, "unit": "%"}, {"measurement": "Partial response (PR), number of patients", "setting": "[5]; 14 evaluable patients", "result": "one"}, {"measurement": "Progressive disease, number of patients", "setting": "[5]; 14 evaluable patients", "result": "7 and 6"}, {"measurement": "Stable disease (SD), number of patients", "setting": "[5]; 14 evaluable patients", "result": "6 and 7"}, {"measurement": "Estimated overall survival (OS) at 6 months", "setting": "[5]; interval 60–100%", "result": 79, "unit": "%"}, {"measurement": "IC50s observed by the authors earlier", "setting": "[6]", "result": "nanomolar range"}, {"measurement": "IC50", "setting": "[6]; read-out: in vitro IC50 in cell-based assays for Notch1 cleavage", "result": 5, "unit": "nM"}, {"measurement": "Dose-Limiting Toxicity (DLT) observed", "setting": "[7]", "result": "Rash"}, {"measurement": "Mammosphere numbers", "setting": "[8]; RO4929097 alone (5 μM)", "result": "significantly decreased mammosphere numbers"}, {"measurement": "Plasma protein binding", "setting": "[9]", "result": "highly plasma protein-bound"}]}
{"smiles": "C=C1C[C@@H]2[C@H](CC[C@]3(C)C(=O)CC[C@@H]23)[C@@]2(C)C=CC(=O)C=C12", "note": "[exemestane, reference compound]", "values": [{"measurement": "Protein-bound", "setting": "[9]", "result": 90, "unit": "%"}]}
{"smiles": "C[C@]12CC[C@@H]3c4ccc(O)cc4C[C@@H](CCCCCCCCC[S+]([O-])CCCC(F)(F)C(F)(F)F)[C@H]3[C@@H]1CC[C@@H]2O", "note": "(some centres unmarked) [fulvestrant, reference compound]", "values": [{"measurement": "Mammosphere sensitivity to single agent", "setting": "[8]; fulvestrant alone (30 nM)", "result": "partially sensitive"}]}
